Test results reported in ChEMBL document CHEMBL2163319, “Stereoselective synthesis and antiviral activity of methyl-substituted cycloSal-pronucleotides” (J Med Chem, 2012).

Legend:
[1] = test system: Human immunodeficiency virus 2; test: Antiviral activity against HIV-2 infected in thymidine kinase deficient CEM cells assessed as inhibition of virus-induced cytopathicity after 4 days; format: functional, organism-based; conditions: Human immunodeficiency virus 2, CCRF-CEM, 96 h
How it was run: (§1)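 Wild-type CEM/0 or thymidine kinase-deficient CEM/TK- T-lymphocyte cultures infected with HIV-1 or HIV-2 and exposed to virus and compound together for 4 days. Giant cell formation (virus-induced cytopathicity) scored by microscopy; value is the 50% effective concentration.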

[2] = test system: Human immunodeficiency virus 2; test: Antiviral activity against HIV-2 infected in wild type CEM cells assessed as inhibition of virus-induced cytopathicity after 4 days; format: functional, organism-based; conditions: Human immunodeficiency virus 2, CCRF-CEM, 96 h; how it was run: as §1
[3] = test system: Human immunodeficiency virus 1; test: Antiviral activity against HIV-1 infected in wild type CEM cells assessed as inhibition of virus-induced cytopathicity after 4 days; format: functional, organism-based; conditions: Human immunodeficiency virus 1, CCRF-CEM, 96 h; how it was run: as §1
[4] = Cytotoxicity against human CEM cells; format: cell-based; conditions: CCRF-CEM (CEM) cells
[5] = Hydrolysis half life in human CEM cell extracts at pH 6.9; format: ADME, CCRF-CEM
How it was run: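 CEM cell extracts (pH 6.9) incubated with the triester, added from a 3.0 mM DMSO stock, and sampled at several incubation times. Hydrolysis half-life determined.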

[6] = Hydrolysis half life in 25 mM phosphate buffer at pH 7.3 by reversed HPLC analysis; format: physicochemical

SMILES	EC50 [1]	EC50 [2]	EC50 [3]	CC50 [4]	half-life [5]	half-life [6]
Cc1cccc2c1O[P@@](=O)(OC[C@@H]1C=C[C@H](n3cc(C)c(=O)[nH]c3=O)O1)OC2	3200 nM	1100 nM	480 nM	179000 nM	8.7 h	9.2 h
Cc1cccc2c1O[P@](=O)(OC[C@@H]1C=C[C@H](n3cc(C)c(=O)[nH]c3=O)O1)OC2	160 nM	170 nM	90 nM	39000 nM	18 h	22.1 h
Cc1cn([C@H]2C=C[C@@H](CO)O2)c(=O)[nH]c1=O [STAVUDINE]	150000 nM	1300 nM	780 nM	> 250000 nM	–	–
